Most compounds without a hit are left out; they make up all but 4.6% or so of the library.
TAAR1 ag = human TAAR1 agonists, primary screen, Fluo-8 calcium fluorescence, CHO RD-HGA16 cells | vehicle wells 0%, saturating PEA agonist 100% | 0.99% of 360,000 active | activation, % at 3 µM | AID 624467, 2012;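 active = activation above the mean activation of all test compounds in the run plus 3 SD, cut at about 38% in these data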
Target sequence (Q96RJ0 whole entry, looked up): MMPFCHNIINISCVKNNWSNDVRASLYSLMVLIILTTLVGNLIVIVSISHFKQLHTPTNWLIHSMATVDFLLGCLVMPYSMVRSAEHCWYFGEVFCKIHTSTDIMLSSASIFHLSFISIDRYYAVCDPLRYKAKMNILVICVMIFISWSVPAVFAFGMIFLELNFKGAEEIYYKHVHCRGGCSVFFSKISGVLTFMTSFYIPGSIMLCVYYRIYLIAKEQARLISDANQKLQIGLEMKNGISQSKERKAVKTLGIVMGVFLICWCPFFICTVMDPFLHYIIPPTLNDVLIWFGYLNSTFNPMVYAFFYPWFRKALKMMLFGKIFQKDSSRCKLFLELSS
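test system = CHO RD-HGA16 cells carrying human TAAR1 plus Gα16 | schedule = 17-24 h seeding, 75 min 37 °C dye, 30 min RT | compound dosing = 3 µM single concentration | control set = DMSO and PEA EC100 | replicates = n 1 | signal = Fluo-8 fluorescence, 5 s baseline then 140 s kinetic read | measure = percent activation vs PEA EC100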
CHO parental Ca = ATP-evoked calcium signal inhibitors, parental CHO, primary screen, counter-screen for OX1R antagonist project, cell-based, fluorescence, Fluo-8 calcium dye; parental CHO-K1, ATP-induced calcium, Fluo-8 fluorescence; inhibition, % at 5.6 µM; 0.63% of 330,000 active; AID 463079, 2010;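 active = inhibition above that plate's mean sample inhibition plus 3 SD, cut at about 26% in these data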;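 note: 0% = ATP-challenged DMSO wells and 100% = DMSO wells without ATP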
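Assay system: untransfected parental CHO cell line. Also added: ATP agonist challenge. Dosing: one dose, 5.6 µM nominal. Measured by: Fluo-8 fluorescence. Read-out: % inhibition. Benchmarks: ATP wells versus no-ATP DMSO wells. Repeats: no replicates.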
GPR7 antagonist = GPR7 receptor antagonists, primary screen, cell-based, fluorescence, single concentration; 1.1% of 290,000 active; GPR7-expressing cells, fluorescence antagonist assay; Neuropeptides B/W receptor type 1 (Homo sapiens), P48145; inhibition, % at 4.4 µM; in the data active = inhibition above about 16%, passing the limit was not always enough;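 note: cells stimulated with the agonist NPW; 0% = agonist with vehicle and 100% = vehicle without agonist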
Target sequence (P48145 whole entry, looked up): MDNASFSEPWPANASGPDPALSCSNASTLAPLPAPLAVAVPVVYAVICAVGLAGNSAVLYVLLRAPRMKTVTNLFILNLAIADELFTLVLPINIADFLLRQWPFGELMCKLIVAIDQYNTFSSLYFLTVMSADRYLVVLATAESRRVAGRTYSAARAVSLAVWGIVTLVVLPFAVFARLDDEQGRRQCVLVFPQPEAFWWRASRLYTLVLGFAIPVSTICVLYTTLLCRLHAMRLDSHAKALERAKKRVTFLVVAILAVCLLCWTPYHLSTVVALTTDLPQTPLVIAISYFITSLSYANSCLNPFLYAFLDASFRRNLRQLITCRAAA
OX1R antag-1 = antagonists of human orexin 1 receptor (OX1R) | Orexin/Hypocretin receptor type 1 (Homo sapiens), O43613 | OX1R-expressing cells, FRET antagonist read-out | inhibition, % at 6.6 µM | 1.8% of 330,000 active | AID 485270, 2010; in the data active = inhibition mostly above about 38%, no sharp cut-off; inactive = mostly below about 40%;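 note: 0% = agonist challenge alone and 100% = reference antagonist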
TAAR1 antagonist = human TAAR1 antagonists, primary screen, Fluo-8 calcium fluorescence, CHO RD-HGA16 cells. AID 624466, 2012. 1.5% of 360,000 active. Trace amine-associated receptor 1 (Homo sapiens), Q96RJ0. antagonist. inhibition, % at 3 µM;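 active = inhibition above a per-plate cutoff, the mean inhibition of test compounds on that plate plus 3 SD, cut at about 49% in these data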;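 note: 0% = DMSO plus EC80 beta-PEA response and 100% = DMSO alone without agonist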
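Test system – hTAAR1-expressing CHO RD-HGA16 cells, Gα16-coupled · Also added – β-PEA at EC80 concentration, post-compound challenge · Compound – 3 µM, single point · Incubation – dye loading 75 min at 37 °C, then 30 min room temperature · Measured by – Fluo-8 intracellular calcium dye fluorescence, real-time kinetic reads · Benchmarks – vehicle and agonist controls · Replicates – singlicate, one well per test compound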
OX1R antag-2 = OX1R (HCRTR1) antagonists, primary screen, fluorescence, CHO/OX1R cells, Fluo-8 calcium, orexin A | AID 434989, 2010 | inhibition, % at 5 µM | Orexin/Hypocretin receptor type 1 (Homo sapiens), O43613 | 0.43% of 330,000 active | Fluo-8 calcium fluorescence;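 active = inhibition above its plate's threshold, mean inhibition of all tested compounds on the plate plus 3 SD, cut at about 37% in these data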;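 note: 0% = orexin A challenge wells and 100% = SB-334867-A antagonist wells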
* = called active by the depositor; nt = no result shown.

SMILES	TAAR1 ag	CHO parental Ca	GPR7 antagonist	OX1R antag-1	TAAR1 antagonist	OX1R antag-2
COC(=O)Nc1ccc(S(=O)(=O)Nc2ccc(C)cc2)cc1	nt	nt	0	nt	nt	nt
OC(Cc1ccccc1Br)c1ncc(-c2ccc(Cl)cc2)[nH]1 (centres undefined)	2	nt	nt	nt	-9	nt
Cc1cc(C)c(NC(=O)C2CCCN2CCOC(=O)c2ccccc2)c(C)c1 (centres undefined)	5	-3	7	73*	-8	7
COc1ccc(OC)c(NS(=O)(=O)c2ccc(Br)s2)c1	nt	38*	-1	33	nt	-3
Cc1nc(C(=O)O)nn1-c1ccc([N+](=O)[O-])cc1	-1	-3	-12	46*	15	7
O=C(Cc1csc(-c2cccc(Cl)c2)n1)Nc1cccc(S(=O)(=O)NC2=NCCC2)c1	2	-26	nt	9	-11	-24
Cc1ccc(S(=O)(=O)N(C)c2ccc(OCC(=O)Nc3nc4ccccc4s3)cc2)cc1	2	15	-3	57*	7	2
COc1ccc2c(c1)CCc1c(C(=O)NCCc3ccc(OC)c(OC)c3)noc1-2	12	-22	-15	26	49*	-21
Cc1ccc(C)c(S(=O)(=O)Nc2ccccc2C(=O)Nc2ccccc2N2CCOCC2)c1	2	9	1	13	-2	-29
O=C(Cn1cnc([N+](=O)[O-])c1)Nc1ccccc1C(F)(F)F	4	-6	-16	23	-10	5
COc1ccc(C2/C=C\CN(C(=O)Nc3ccccc3)CC(=O)N2Cc2ccc(F)cc2)cc1 (centres undefined)	16	-33	nt	20	7	-25
CN(C)c1ccc(C(CNS(=O)(=O)c2ccc([N+](=O)[O-])cc2)N2CCCC2)cc1 (centres undefined)	2	-15	nt	71*	1	-32
COc1ccc2[nH]c3c(=O)n(N)c(=O)[nH]c3c2c1	4	nt	-5	nt	0	nt
Cc1ccc(C(=O)c2cnc3ccccc3c2-c2ccccc2)cc1	11	-19	9	26	37	-2
COc1ccc(OC)c(NC(=O)CN2C(=O)NC3(CCOc4ccccc43)C2=O)c1 (centres undefined)	2	-1	1	22	-6	-15
Cc1cc(/C=N/n2cnnc2)c(C)n1-c1ccc(OCc2ccc(Cl)cc2)cc1	15	49*	11	14	47	52*
O=C(COC(=O)c1c[nH]c2ccccc12)Nc1ccccc1	9	-4	nt	12	12	-4
CC1=C(C)CS(=O)N(c2ccc(S(N)(=O)=O)cc2)C1 (centres undefined)	34	-8	1	19	5	4
CCn1c(O)c(N=NC(=O)c2cccs2)c2ccccc21	4	-25	-1	76*	22	8
CCOc1ccc(NC(=O)CN(C)C(=O)c2cc(C)nc3ccccc23)cc1OCC	2	-9	nt	1	10	-23
NC(=O)/C(=C\c1ccc([N+](=O)[O-])o1)c1ccco1	0	nt	nt	nt	-12	nt
CCCCn1nc(C(=O)Nc2ccc(-n3cnnn3)cc2)c2ccccc2c1=O	24	-14	nt	5	52*	-16
COc1ccccc1Oc1ncnc2sccc12	2	-1	-6	8	-15	-15
Cc1ccc(C)c(C(=O)CN2Cc3ccccc3C2=O)c1	9	-16	-8	31	-29	-24
COC(=O)c1sc2nc(C)cc(C)c2c1N	3	-10	-2	16	2	-9
SMILES	TAAR1 ag	CHO parental Ca	GPR7 antagonist	OX1R antag-1	TAAR1 antagonist	OX1R antag-2
CN(Cc1ccc(Cl)cc1)C(=O)c1ccc(S(=O)(=O)NCc2ccco2)cc1	10	-8	nt	34*	15	9
CCOc1ccc(NC(=O)CN(C)C(=O)c2cn(-c3ccc(C)cc3)nc2-c2cccc(OC)c2)cc1OCC	9	nt	nt	nt	64*	nt
COc1cccc(/C=N/NC(=O)c2cc3c(OC)ccc(OC)c3[nH]2)c1O	11	-1	7	48*	20	-2
CCCCN(C(=O)c1ccccc1Br)C(c1ccc(OC)cc1)c1nc2ccccc2[nH]1 (centres undefined)	0	nt	nt	nt	-7	nt
CCCCCCCCCC[n+]1cccc2c3ccccc3ccc21	11	nt	70*	nt	3	nt
O=C(N/N=C/c1ccncc1)c1cc2c(ccc3ccccc32)o1	6	0	6	37	21	1
CCCSc1nnc(NC(=O)Nc2ccccc2)s1	40*	-15	-5	23	8	-10
CCNC(=S)N=Nc1c(O)[nH]c2ccc([N+](=O)[O-])cc12	1	18	-10	46*	-9	-1
CCc1c(-c2ccc(OC)c(OC)c2)ncn1CCc1ccccc1OC	32	nt	nt	nt	7	nt
Oc1ccc2ccccc2c1C=Nc1ccc(N2CCOCC2)cc1	21	-5	-5	51*	25	5
Cc1nc([N+](=O)[O-])cn1-c1nc2ccccn2c1[N+](=O)[O-]	2	-3	-3	54*	-4	-11
CCOc1ccc(Nc2nc(Cc3nnc(SCC(=O)c4ccc(C)c(C)c4)o3)cs2)cc1	1	29*	-2	56	29	7
O=C(COc1ccc(-c2ccccc2)cc1)N/N=C/c1ccccc1Br	0	1	7	21	17	-35
CC(=O)N1CCOc2ccc(S(=O)(=O)Nc3cccc(C)c3)cc21	4	-12	1	10	-8	-19
O=C1C[C@@H]2c3c(cccc3CN1Cc1ccc(F)cc1)C[C@@H](O)[C@H]2O	7	-4	nt	12	20	-23
O=C(CCC(=O)c1cccs1)NCC(c1ccc(F)cc1)N1CCOCC1 (centres undefined)	-3	-15	nt	-2	-17	-28
Cc1nc(SCC(=O)c2cccs2)c2oc3ccccc3c2n1	17	-13	10	73*	24	0
C[C@@H](C(=O)NCc1ccccn1)[C@H]1C[C@]1(C)[C@H](NC(=O)OCc1ccccc1)c1ccccc1	16	-25	2	21	49*	-22
CC(Cc1cccs1)NC(=S)Nc1ccc(Cl)cc1 (centres undefined)	13	19	-1	60*	12	1
Nc1[nH]n(-c2ccccc2)c(=O)c1N=Nc1ccc2ncsc2c1	6	-12	-10	53*	27	-3
